From ChEMBL document CHEMBL4330057, “Second generation of diazachrysenes: Protection of Ebola virus infected mice and mechanism of action” (Eur J Med Chem, 2019)
Calls of active or inactive are those of the source. No cut-off for these calls is given here.

Key:
Ebolavirus [1] = assay: Antiviral activity against Ebolavirus H. sapiens-wt/1995/Kikwit-9510621 infected in HFF assessed as inhibition of viral infection pretreated for 2 hrs followed by viral infection and measured after 48 hrs by EboV GP immunostaining based high content imaging analysis; type: functional, organism-based; conditions: Orthoebolavirus
[2] = Cytotoxicity against human HeLa cells after 2 hrs by high content imaging analysis; type: cell-based
[3] = Cytotoxicity against HFF after 2 hrs by high content imaging analysis; type: cell-based; conditions: human, HFF cells
[4] = Selectivity index, ratio of CC50 for human HeLa cells to EC50 for Ebolavirus H. sapiens-wt/1995/Kikwit-9510621 infected in human HeLa cells; type: toxicity, cell-based; conditions: read-out: Ratio CC50/EC50
[5] = Selectivity index, ratio of CC50 for HFF to EC50 for Ebolavirus H. sapiens-wt/1995/Kikwit-9510621 infected in human HeLa cells; type: toxicity, cell-based; conditions: read-out: Ratio CC50/EC50
Albumin = Albumin (Homo sapiens, UniProt P02768); assay: Binding affinity to human serum albumin at compound to protein molar ratio of 1:20 after 10 mins by fluorescence spectral analysis; type: ADME; conditions: isolated protein
Sequence of Albumin (P02768 whole entry): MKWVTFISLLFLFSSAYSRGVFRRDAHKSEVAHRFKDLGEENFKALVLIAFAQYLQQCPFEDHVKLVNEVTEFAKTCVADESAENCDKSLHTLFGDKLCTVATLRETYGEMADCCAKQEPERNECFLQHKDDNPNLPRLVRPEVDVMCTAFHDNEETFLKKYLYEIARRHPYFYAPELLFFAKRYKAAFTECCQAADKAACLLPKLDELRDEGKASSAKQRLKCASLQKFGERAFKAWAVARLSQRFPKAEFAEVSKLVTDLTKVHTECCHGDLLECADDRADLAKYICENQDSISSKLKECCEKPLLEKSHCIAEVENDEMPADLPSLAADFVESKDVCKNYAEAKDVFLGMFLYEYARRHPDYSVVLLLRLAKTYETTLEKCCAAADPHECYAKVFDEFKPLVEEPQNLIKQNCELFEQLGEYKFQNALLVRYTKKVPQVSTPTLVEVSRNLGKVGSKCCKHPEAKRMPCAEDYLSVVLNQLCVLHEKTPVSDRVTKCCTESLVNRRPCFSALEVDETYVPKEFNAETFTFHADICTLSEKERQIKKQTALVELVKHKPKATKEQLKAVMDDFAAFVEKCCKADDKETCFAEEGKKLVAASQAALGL
Procedure, shortened: (§1)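 Protein fluorescence spectra recorded while compound was added in increasing amounts. Stern-Volmer binding constant (KSV) derived from the fluorescence change.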

[6] = Binding affinity to AGP (unknown origin) at compound to protein molar ratio of 1:20 after 10 mins by fluorescence spectral analysis; type: ADME; conditions: human, isolated protein; procedure, shortened: as §1
[7] = Toxicity in 6 hrs post fertilized zebrafish embryo assessed as lethal effect on somite formation up to 50 uM up to 120 hrs post fertilization by inverted microscopic method; design: species or system Danio rerio; conditions: in vivo
[8] = Toxicity in 6 hrs post fertilized zebrafish embryo assessed as tail detachment up to 50 uM up to 120 hrs post fertilization by inverted microscopic method; design: species or system Danio rerio; conditions: in vivo
[9] = Toxicity in 6 hrs post fertilized zebrafish embryo assessed as lethal effect on heart beat up to 50 uM up to 120 hrs post fertilization by inverted microscopic method; type: tissue-based, Danio rerio; conditions: in vivo
[10] = Toxicity in 6 hrs post fertilized zebrafish embryo assessed as teratogenic effect by measuring malformation of eyes up to 50 uM up to 120 hrs post fertilization by inverted microscopic method; design: species or system Danio rerio; conditions: in vivo
[11] = Toxicity in 6 hrs post fertilized zebrafish embryo assessed as teratogenic effect by measuring malformation of sacculi/otoliths up to 50 uM up to 120 hrs post fertilization by inverted microscopic method; design: species or system Danio rerio; conditions: in vivo
[12] = Toxicity in 6 hrs post fertilized zebrafish embryo assessed as teratogenic effect by measuring malformation of notochord up to 50 uM up to 120 hrs post fertilization by inverted microscopic method; type: tissue-based, Danio rerio; conditions: in vivo
[13] = Toxicity in 6 hrs post fertilized zebrafish embryo assessed as teratogenic effect by measuring scoliosis up to 50 uM up to 120 hrs post fertilization by inverted microscopic method; design: species or system Danio rerio; conditions: in vivo
[14] = Toxicity in 6 hrs post fertilized zebrafish embryo assessed as teratogenic effect by measuring effect on heart beat frequency up to 50 uM up to 120 hrs post fertilization by inverted microscopic method; design: species or system Danio rerio; conditions: in vivo
[15] = Toxicity in 6 hrs post fertilized zebrafish embryo assessed as teratogenic effect by measuring effect on blood circulation up to 50 uM up to 120 hrs post fertilization by inverted microscopic method; design: species or system Danio rerio; conditions: in vivo
[16] = Toxicity in 6 hrs post fertilized zebrafish embryo assessed as teratogenic effect by measuring pericardial edema up to 50 uM up to 120 hrs post fertilization by inverted microscopic method; design: species or system Danio rerio; conditions: in vivo
[17] = Toxicity in 6 hrs post fertilized zebrafish embryo assessed as teratogenic effect by measuring yolk edema up to 50 uM up to 120 hrs post fertilization by inverted microscopic method; design: species or system Danio rerio; conditions: in vivo
[18] = Toxicity in 6 hrs post fertilized zebrafish embryo assessed as teratogenic effect by measuring yolk absorption up to 50 uM up to 120 hrs post fertilization by inverted microscopic method; design: species or system Danio rerio; conditions: in vivo
[19] = Toxicity in 6 hrs post fertilized zebrafish embryo assessed as teratogenic effect by measuring liver morphology and color up to 50 uM up to 120 hrs post fertilization by inverted microscopic method; type: tissue-based, Danio rerio; conditions: in vivo
[20] = Toxicity in 6 hrs post fertilized zebrafish embryo assessed as teratogenic effect by measuring growth retardation up to 50 uM up to 120 hrs post fertilization by inverted microscopic method; design: species or system Danio rerio; conditions: in vivo
Ebolavirus [21] = assay: Antiviral activity against Ebolavirus H. sapiens-wt/1995/Kikwit-9510621 infected in human HeLa cells assessed as inhibition of viral infection at 2 uM treated simultaneously with viral infection and measured after 24 hrs by EboV GP immunostaining based high content imaging analysis; type: functional, organism-based
Ebolavirus [22] = assay: Antiviral activity against Ebolavirus H. sapiens-wt/1995/Kikwit-9510621 infected in human HeLa cells assessed as inhibition of viral infection at 2 uM pretreated for 2 hrs followed by viral infection and measured after 24 hrs by EboV GP immunostaining based high content imaging analysis; type: functional, organism-based
Ebolavirus [23] = assay: Antiviral activity against Ebolavirus H. sapiens-wt/1995/Kikwit-9510621 infected in human HeLa cells assessed as inhibition of viral infection at 2 uM treated for 2 hrs after viral infection and measured after 24 hrs by EboV GP immunostaining based high content imaging analysis; type: functional, organism-based
HeLa [24] = assay: Induction of lysosomotropism in human HeLa cells infected with Ebolavirus assessed as clustering of late endosomes/lysosomes in cytoplasm at 2 uM for 1 hr by Lysosensor DND189 staining based assay; type: functional, cell-based
Procedure, shortened: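 HeLa cells treated 1 h (2 μM; bafilomycin A1 0.01 μM as control), then LysoSensor DND 189 for 10 min. Washed and imaged live at 443/505 nm (dye) and 405/450 nm (compound). Fluorescence intensity/area quantified. Mean ± SD of 8 wells, about 3000 cells each, three independent experiments.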

HeLa [25] = assay: Induction of lysosomotropism in human HeLa cells infected with Ebolavirus assessed as increase in fluorescence intensity of acid compartments at 2 uM for 1 hr by Lysosensor DND189 staining based assay; type: functional, cell-based
Procedure, shortened: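 HeLa cells were pretreated 1 h with compound (Bafilomycin A1 at 0.01 μM as acidification control), then stained with LysoSensor DND 189 for 10 min and washed. Live imaging at Ex/Em 443/505 nm. Fluorescence intensity per area was quantified by image analysis. Eight wells per point, about 3000 cells/well, mean ± SD, three independent experiments.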

HeLa [26] = assay: Induction of lysosomotropism in human HeLa cells infected with Ebolavirus assessed as dense clustering in perinuclear region at 2 uM for 2 hrs by acridine orange staining based assay; type: functional, cell-based
Procedure, shortened: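 HeLa cells pretreated 2 h, then acridine orange for 30 min, washed and imaged. Total intensity and average area of acridine orange fluorescence quantified by high-content imaging. Mean ± SD of 8 wells, about 3000 cells each, three independent experiments.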

[27] = target: Procathepsin L (Homo sapiens) (UniProt P07711); assay: Inhibition of cathepsin L activity in human HeLa cells at 2 uM after 6 hrs by HCA; type: cell-based
Sequence of Procathepsin L (Homo sapiens) (P07711 114-333 limits assumed): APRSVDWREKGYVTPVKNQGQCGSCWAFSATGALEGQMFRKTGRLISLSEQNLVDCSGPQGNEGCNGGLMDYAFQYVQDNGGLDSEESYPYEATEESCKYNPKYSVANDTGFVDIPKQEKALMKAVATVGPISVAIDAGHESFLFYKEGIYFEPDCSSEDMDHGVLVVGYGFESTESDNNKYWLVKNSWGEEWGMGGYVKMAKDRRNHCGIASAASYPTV

HeLa [28] = assay: Inhibition of lysosome fusion with autophagosome in human HeLa cells harboring GFP-LC3 assessed as increase in GFP-LC3-2 clustering at 2 uM after 4 hrs; type: functional, cell-based
Procedure, shortened: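 HeLa cells stably expressing GFP-LC3 were treated with compound for 4 h, then imaged. Total GFP clusters per cell were counted. Eight-well replicates, about 500 cells/well, mean ± SD, three independent experiments.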

SMILES | EC50 (Ebolavirus [1]) [µM] | EC90 (Ebolavirus [1]) [µM] | CC50 at 2 h [2] [µM] | CC50 at 2 h [3] [µM] | selectivity ratio [4] | selectivity ratio [5] | KSV (Albumin) | KSV [6] [×10⁴ /M] | Activity [7] | Activity [8] | Activity [9] | Activity [10] | Activity [11] | Activity [12] | Activity [13] | Activity [14] | Activity [15] | Activity [16] | Activity [17] | Activity [18] | further results
Cl.Cl.Cl.Cl.c1cc(NCCN2CCOCC2)c2ccc3c(ccc4c(NCCN5CCOCC5)ccnc43)c2n1 | 0.55 | 1.36 | > 20 | > 20 | > 28.5 | > 36.5 | 1.13 ×10⁵ /M | 8.12 | Non-Toxic | Non-Toxic | Non-Toxic | Non-Toxic | Non-Toxic | Non-Toxic | Non-Toxic | Non-Toxic | Non-Toxic | Non-Toxic | Non-Toxic | Non-Toxic | Activity [19]: Non-Toxic; Activity [20]: Non-Toxic; Activity (Ebolavirus [21]): Active; Activity (Ebolavirus [22]): Active; Activity (Ebolavirus [23]): inactive; Activity (HeLa [24]): Active; Activity (HeLa [25]): Active; Activity (HeLa [26]): Active; inhibition [27]: Active; inhibition (HeLa [28]): Active
Cl.Cl.Cl.Cl.c1cc(NCCCCN2CCOCC2)c2ccc3c(ccc4c(NCCN5CCOCC5)ccnc43)c2n1 | 0.21 | 0.78 | 8 | 2.4 | 30 | 11.2 | 8.85 ×10⁴ /M | 6.12 | Non-Toxic | Non-Toxic | Non-Toxic | Non-Toxic | Non-Toxic | Non-Toxic | Non-Toxic | Non-Toxic | Non-Toxic | Non-Toxic | Non-Toxic | Non-Toxic | Activity [19]: Non-Toxic; Activity [20]: Non-Toxic; Activity (Ebolavirus [21]): Active; Activity (Ebolavirus [22]): Active; Activity (Ebolavirus [23]): inactive; Activity (HeLa [24]): Active; Activity (HeLa [25]): Active; Activity (HeLa [26]): Active; inhibition [27]: Active; inhibition (HeLa [28]): Active
